Screening results deposited in PubChem by several laboratories.
SIRT5 inh: inhibitors of human sirtuin-5 desuccinylase. Purified SirT5, succinyl-peptide AMC, trypsin-coupled fluorescence. inhibition, % at 15 µM. 330,000 compounds, 1.1% hits. AID 652115. Q9NXA8; in the data active means inhibition above about 15%
UCH37 DUB inh: human UCH37 deubiquitinating enzyme inhibition. Q9Y5K5. purified proteasome/UCH37, Ub-AMC cleavage fluorescence. inhibition, % (test concentration not listed). 330,000 compounds, 0.33% hits. AID 588478;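 active means mean inhibition over replicate wells above about 20%, limit read from the data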;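 further: 0% = compound-free wells with enzyme and 100% = wells lacking proteasome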
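System: Proteasome-associated human UCH37 deubiquitinase; Input: 0.15 nM proteasome in added enzyme buffer; Also added: Ub-AMC substrate from 1 µM stock; Incubation: 30 min compound-proteasome preincubation then 25 min substrate reaction, room temperature; Detection: fluorescence, ex 355 nm, em 460 nm; Read-out: % inhibition of Ub-AMC cleavage fluorescence; Benchmarks: no-proteasome and no-compound wells.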
NSD2 inh: NSD2 (human) methyltransferase inhibition. O96028. NSD2 peptide methylation, AlphaScreen, 120 min. inhibition, % at 12.5 µM. 310,000 compounds, 0.54% hits. AID 743445; in the data active means inhibition above about 50%
Casp6 inh: caspase-6 (human) enzyme inhibition; 350,000 compounds, 0.53% hits; purified caspase-6, Z-VEID-R110 cleavage fluorescence; inhibition, % at 12.5 µM;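 active means mean inhibition across replicates at least about 35%, with every replicate also reaching that limit, limit read from the data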;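 further: 0% = median of neutral control wells and 100% = no fluorescence left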
FGF22 binding-1: FGF22 (human) thermal shift binding | recombinant FGF22 thermal shift, SYPRO orange fluorescence; percent of sucrose octasulfate shift, DMSO zero | AID 651658 | activity (Tm shift, normalised), % at 9.99 µM | Q9HCT0 | 340,000 compounds, 1.5% hits;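 active means mean Tm shift, scaled 0 neutral to 100 positive control, at about 1.3% or above, every replicate too, limit read from the data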
FGF22 binding-2: binders of human FGF22 by thermal shift | shares compounds with FGF22 binding-1 | recombinant FGF22 thermal shift, SYPRO orange fluorescence | thermal shift activity, °C (ΔTm) at 38 µM | 1,000 compounds, 2% hits;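 active means fitted rise in melting shift crosses a set limit at or below the top valid dose tested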
SYPRO no-protein: shows thermal shift signal without protein, FGF22 counter-screen | AC50, µM (titrated, usually from 38 µM) | compound-only SYPRO orange thermal shift counter-screen, no protein | AID 743019 | shares compounds with FGF22 binding-1 | 1,000 compounds, 2% hits;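 active means rising signal whose fitted curve reaches the 0.54 level within the top valid dose, showing a melting point, actives reach about 13 µM in these data; inactive means the rest, including activity in the opposite direction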; further: value is where the raw curve crosses a fixed level and not half-maximal
CASP1 counter: blocks human caspase-1 in a selectivity counter-screen; AID 743289; purified caspase-1, Z-YVAD-R110 cleavage fluorescence; 100 tested, under 10 active; activity change, negative = inhibition, % at 35 µM; shares compounds with Casp6 inh;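 active means compounds lowering fluorescence whose fitted half-maximal concentration is no more than twice their top tested dose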
AlphaScreen art: counter-screen for NSD2 inhibitors: AlphaScreen artifacts. AID 1053174. AC35, µM (titrated, usually from 10 µM), for the others: top-dose activity change, negative = signal loss. AlphaScreen artifact counterscreen, preloaded methylated H4 peptide. shares compounds with NSD2 inh. 1,500 compounds, 9.4% hits; call rule not given here
The depositor's hits bear a star; i = inactive; x = no result given. An excerpt weighted towards active compounds, which were near 2.6% of everything screened.

SMILES | SIRT5 inh | UCH37 DUB inh | NSD2 inh | Casp6 inh | FGF22 binding-1 | AlphaScreen art | others
C=CCN1C(=O)C2(C(C(=O)OCC)=C(N)Oc3ccccc32)C2=C1CCCC2=O (stereo not given) | x | 3.6 | -2.2 | x | x | x
COc1ccc(C#Cc2ccc3c(c2)O[C@H](CN(C)S(=O)(=O)c2ccccc2F)[C@@H](C)CN([C@@H](C)CO)S3(=O)=O)cc1 | 15.4* | x | x | 5.7 | 2.1* | x | FGF22 binding-2=0.016;SYPRO no-protein=2.41µM*
CCN1CCN(c2ccc(N)cc2C)CC1 | -6.1 | 3.6 | 60.4* | -68.8 | 0.6 | -5.4%
CCCCn1c(NS(=O)(=O)c2ccccc2)c(C(=O)OCC)c2nc3ccccc3nc21 | x | i | 99.4* | x | x | -2.3%
CCC(C)NC(=O)c1c(N)n(CCCOC)c2nc3ccccc3nc12 (stereo not given) | x | i | 106.0* | x | x | 10.0%
Cn1c(O)c(/C=C/C=Nc2ccccc2)c(=O)n(C)c1=S | x | 9.1 | 54.9* | x | x | -4.6%
CN1CCN(c2ncnc3c2cnn3C)CC1 | 1.6 | 2.2 | 76.4* | -0.4 | -0.1 | -3.7%
N#Cc1cccc(-c2ccc([C@H]3[C@H](CO)N4CCCCN(C(=O)Cc5ccncc5)C[C@@H]34)cc2)c1 | -1.6 | x | x | 1.1 | 0.0 | x
CNCCCc1ccccc1 | x | -0.4 | 102.8* | x | x | 1.7%
COC(=O)[C@H]1[C@H](CO)[C@H]2Cn3c(ccc(-c4cccnc4)c3=O)[C@@H]1N2S(=O)(=O)c1ccccc1F | -12.7 | x | x | 0.4 | 0.0 | x
CC1(C)CC(=O)C2=C(C1)NC(=O)C21C(C(=O)OC(C)(C)C)=C(N)Oc2ccc(Br)cc21 (stereo not given) | -0.1 | 3.8 | 62.2* | 3.3 | x | -4.9%
COc1ccc(-c2ccc([C@@H]3[C@H]4CN(C(=O)Cc5ccncc5)CCCCN4[C@H]3CO)cc2)cc1 | -3.3 | x | x | 0.4 | -0.6 | x
CCCCn1c(=O)c(C=Nc2ccc(Cl)cc2)c(O)n(Cc2ccco2)c1=O | -5.3 | -47.4 | x | 3.0 | -0.3 | x
COCCCNC(=O)c1c(NC(=O)c2ccccc2Cl)n(Cc2ccccc2)c2nc3ccccc3nc12 | x | -306.7 | 1.2 | x | x | x
CC(Cc1ccc(O)cc1)NCC(O)c1ccc(O)c(O)c1 (stereo not given) | 5.9 | x | 126.0* | 72.7* | -0.1 | x | CASP1 counter=-3.9
O=C1NC(=S)NC(=O)C1=Cc1ccc(Br)s1 | 24.2* | 4.2 | 52.1* | 25.5 | -0.7 | -5.0%
Cc1cc(/C=C2\C(=O)NC(=O)N(c3ccccc3F)C2=O)c(C)n1-c1cc(C(=O)O)cc(C(=O)O)c1 | 8.1 | x | 61.9* | 34.7 | -0.7 | -2.2%
COCCNC(=O)c1c(NC(=O)c2ccco2)n(Cc2ccccc2)c2nc3ccccc3nc12 | x | -114.0 | 112.6* | x | x | 8.1%
CCNC(=S)NCCC1=c2ccccc2=N/C1=C\c1c(O)n(C)c(=O)n(C)c1=O | 4.0 | 2.3 | 54.7* | 6.8 | 0.1 | 0.7%
CSc1ncc(/C=C2/C(=O)NC(=O)N(c3ccc(C)cc3)C2=O)cn1 | -1.7 | 1.7 | 1.3 | 4.6 | 0.4 | x
CC=Cc1ccc2n(c1=O)C[C@@H]1[C@@H](CO)[C@H](C(=O)OC)[C@H]2N1CC1CC1 (mixture of isomers) | -6.9 | x | x | 0.9 | -0.1 | x
CCN1CCN(c2ccc(N)cc2)CC1 | 5.8 | 1.3 | 57.0* | -75.9 | -0.4 | -7.2%
Cn1c(O)c(/C=C2\C=Nc3ccc(Br)cc32)c(=O)n(C)c1=O | 7.4 | x | -2.3 | -0.6 | -0.1 | x
COc1ccc(OC(=O)N(C)C[C@H]2OCc3ccccc3-c3c(n(C)c4ccccc34)C(=O)N([C@H](C)CO)C[C@H]2C)cc1 | 1.3 | x | x | -1.3 | x | x
CN1CCc2cc(O)cc3c2[C@H]1Cc1ccc(O)c(O)c1-3 | 2.6 | -0.6 | x | 6.9 | -0.6 | x
SMILES | SIRT5 inh | UCH37 DUB inh | NSD2 inh | Casp6 inh | FGF22 binding-1 | AlphaScreen art | others
CCCNC(=O)[C@@H]1[C@@H](CO)[C@@H]2Cn3c(cccc3=O)[C@@H]2N1C | 0.3 | x | x | 1.7 | 0.1 | x
O=C(Cc1ccccc1)N1CCCCN2[C@@H](CO)[C@H](c3ccc(C#Cc4ccccc4)cc3)[C@@H]2C1 | -3.2 | x | x | 0.7 | 0.0 | x
CC(C)n1c(=O)c(C=Nc2ccc(S(N)(=O)=O)cc2)c(O)n(Cc2ccco2)c1=O | 1.9 | 3.2 | 67.5* | 12.1 | 0.1 | -4.2%
BrCCc1ccccc1 | x | -0.6 | x | 0.9 | 0.0 | x
COC(=O)[C@@H]1[C@@H](CO)[C@@H]2Cn3c(ccc(-c4ccc(F)cc4)c3=O)[C@H]1N2Cc1cccnc1 | -9.5 | x | x | -0.4 | 0.0 | x
Cc1ccc(N2C(=O)NC(=O)/C(=C/c3cnn(-c4ccc(C)cc4)c3)C2=O)cc1 | x | x | 50.8* | x | x | -4.6%
CN1C(=O)NC(=O)/C(=C/c2ccc([N+](=O)[O-])s2)C1=O | 5.8 | x | 37.2 | 19.9 | -0.1 | x
C/C=C/c1ccc([C@@H]2[C@H]3CN(C(=O)Cc4ccncc4)CCCCN3[C@H]2CO)cc1 | 0.8 | x | x | 1.2 | 1.3* | x | FGF22 binding-2=0.039;SYPRO no-protein=i
Cc1ccc(N2C(=O)NC(=O)/C(=C/c3ccoc3)C2=O)cc1 | 18.4* | 4.7 | 89.9* | 84.9* | 0.1 | -16.4%
CC(C)c1ccc(-n2c(O)c(/C=N/NC(=O)c3ccccc3O)c(=O)[nH]c2=S)cc1 | 0.6 | -27.3 | x | 22.3 | 1.4* | x | FGF22 binding-2=0.367;SYPRO no-protein=i
CCCNC(=O)N1[C@@H]2Cn3c(ccc(-c4cccc(C(=O)N(C)C)c4)c3=O)[C@H]1[C@@H](C(=O)O)[C@@H]2CO | -31.0 | x | x | 1.1 | 0.7 | x
CCCCn1c(NC(=O)c2ccc(Br)o2)c(C(=O)OCC)c2nc3ccccc3nc21 | -2.9 | x | x | -1.5 | 0.7 | x
CN1CCc2cc3c(c4c2C1Cc1ccccc1-4)OCO3 (stereo not given) | 1.2 | x | 10.3 | 84.3* | -0.2 | x | CASP1 counter=-0.6
CN1C(=O)NC(=O)/C(=C/c2ccc([N+](=O)[O-])o2)C1=O | 2.0 | 21.7* | 59.5* | 55.6* | -0.2 | -2.7%
CCCNC(=O)[C@@H]1[C@@H](CO)[C@@H]2Cn3c(cccc3=O)[C@@H]2N1CC | 3.5 | x | x | 1.1 | x | x
O=c1oc2ccccc2c(O)c1C(c1ccccn1)c1c(O)c2ccccc2oc1=O | 6.8 | x | -0.1 | 6.1 | -0.1 | x
CCOC(=O)C(c1c(O)c2ccccc2oc1=O)c1c(O)c2ccccc2oc1=O | 1.9 | x | x | 3.1 | 1.8* | x | FGF22 binding-2=0.003;SYPRO no-protein=i
CN1C(=O)/C(=C\c2ccc(Br)s2)C(=O)NC1=S | 3.6 | x | 3.0 | 11.4 | -0.3 | x
